Experimental data from ChEMBL document CHEMBL5696442, “Discovery of type II inhibitors of TGFβ-activated kinase 1 (TAK1) and mitogen-activated protein kinase kinase kinase kinase 2 (MAP4K2)” (J Med Chem, 2015).

Key:
Type in all cases: cell-based
[1] = molecular target: Misshapen-like kinase 1 (Homo sapiens) (UniProt Q8N4C8); experiment: Inhibition of ZC3/MINK Lys2 labeling site in human A-375 cells at 0.05 uM by KiNativ Profiling analysis relative to control
[2] = molecular target: RAC-beta serine/threonine-protein kinase (Homo sapiens) (UniProt P31751); experiment: Inhibition of AKT2 ATP Loop labeling site in human A-375 cells at 0.5 uM by KiNativ Profiling analysis relative to control
Outline: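 Live A375 melanoma cells were treated with compound at 5 or 0.5 μM, then lysed. The lysates were labeled with a lysine-reactive ATP or ADP-biotin probe. Kinase protection from probe labeling was measured by KiNativ.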

[3] = molecular target: Cyclin-dependent kinase 11B (Homo sapiens) (UniProt P21127); experiment: Inhibition of PITSLRE Lys2 labeling site in human A-375 cells at 5 uM by KiNativ Profiling analysis relative to control
[4] = molecular target: T1, Serine/threonine-protein kinase 3 (Homo sapiens) (UniProt Q13188); experiment: Inhibition of MST2 Lys1 labeling site in human A-375 cells at 5 uM by KiNativ Profiling analysis relative to control
T1 sequence (whole entry): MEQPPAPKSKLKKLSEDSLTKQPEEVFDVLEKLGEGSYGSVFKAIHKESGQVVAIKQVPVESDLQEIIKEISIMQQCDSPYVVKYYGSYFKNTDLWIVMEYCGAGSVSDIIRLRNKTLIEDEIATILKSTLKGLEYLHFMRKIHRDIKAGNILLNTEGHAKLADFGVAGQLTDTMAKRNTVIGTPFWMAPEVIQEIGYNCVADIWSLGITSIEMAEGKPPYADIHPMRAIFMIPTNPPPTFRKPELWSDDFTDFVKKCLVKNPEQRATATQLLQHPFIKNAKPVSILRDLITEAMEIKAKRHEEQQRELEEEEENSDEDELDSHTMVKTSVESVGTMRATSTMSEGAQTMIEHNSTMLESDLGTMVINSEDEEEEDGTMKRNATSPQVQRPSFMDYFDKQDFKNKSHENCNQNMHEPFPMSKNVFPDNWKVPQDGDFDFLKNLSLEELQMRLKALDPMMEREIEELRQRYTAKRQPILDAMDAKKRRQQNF

[5] = molecular target: eIF-2-alpha kinase GCN2 (Homo sapiens) (UniProt Q9P2K8); experiment: Inhibition of GCN2 domain2 Lys1 labeling site in human A-375 cells at 0.5 uM by KiNativ Profiling analysis relative to control
[6] = molecular target: Serine/threonine-protein kinase Chk2 (Homo sapiens) (UniProt O96017); experiment: Inhibition of CHK2 Lys1 labeling site in human A-375 cells at 5 uM by KiNativ Profiling analysis relative to control
Outline: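 Live A375 melanoma cells were treated with compound at 5 or 0.5 μM. The cells were then lysed, and the lysates were labeled with a lysine-reactive ATP or ADP-biotin acyl probe (KiNativ). Inhibition is the compound's protection of each kinase labeling-site peptide from probe labeling, relative to untreated control.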

[7] = molecular target: Serine/threonine-protein kinase/endoribonuclease IRE1 (Homo sapiens) (UniProt O75460); experiment: Inhibition of IRE1 Lys2 labeling site in human A-375 cells at 0.5 uM by KiNativ Profiling analysis relative to control
[8] = molecular target: Tyrosine-protein kinase Yes (Homo sapiens) (UniProt P07947); experiment: Inhibition of YES ACT labeling site in human A-375 cells at 0.5 uM by KiNativ Profiling analysis relative to control
[9] = molecular target: T2, Kinase suppressor of Ras 2 (Homo sapiens) (UniProt Q6VAB6); experiment: Inhibition of KSR2 ACT labeling site in human A-375 cells at 5 uM by KiNativ Profiling analysis relative to control
T2 sequence (whole entry): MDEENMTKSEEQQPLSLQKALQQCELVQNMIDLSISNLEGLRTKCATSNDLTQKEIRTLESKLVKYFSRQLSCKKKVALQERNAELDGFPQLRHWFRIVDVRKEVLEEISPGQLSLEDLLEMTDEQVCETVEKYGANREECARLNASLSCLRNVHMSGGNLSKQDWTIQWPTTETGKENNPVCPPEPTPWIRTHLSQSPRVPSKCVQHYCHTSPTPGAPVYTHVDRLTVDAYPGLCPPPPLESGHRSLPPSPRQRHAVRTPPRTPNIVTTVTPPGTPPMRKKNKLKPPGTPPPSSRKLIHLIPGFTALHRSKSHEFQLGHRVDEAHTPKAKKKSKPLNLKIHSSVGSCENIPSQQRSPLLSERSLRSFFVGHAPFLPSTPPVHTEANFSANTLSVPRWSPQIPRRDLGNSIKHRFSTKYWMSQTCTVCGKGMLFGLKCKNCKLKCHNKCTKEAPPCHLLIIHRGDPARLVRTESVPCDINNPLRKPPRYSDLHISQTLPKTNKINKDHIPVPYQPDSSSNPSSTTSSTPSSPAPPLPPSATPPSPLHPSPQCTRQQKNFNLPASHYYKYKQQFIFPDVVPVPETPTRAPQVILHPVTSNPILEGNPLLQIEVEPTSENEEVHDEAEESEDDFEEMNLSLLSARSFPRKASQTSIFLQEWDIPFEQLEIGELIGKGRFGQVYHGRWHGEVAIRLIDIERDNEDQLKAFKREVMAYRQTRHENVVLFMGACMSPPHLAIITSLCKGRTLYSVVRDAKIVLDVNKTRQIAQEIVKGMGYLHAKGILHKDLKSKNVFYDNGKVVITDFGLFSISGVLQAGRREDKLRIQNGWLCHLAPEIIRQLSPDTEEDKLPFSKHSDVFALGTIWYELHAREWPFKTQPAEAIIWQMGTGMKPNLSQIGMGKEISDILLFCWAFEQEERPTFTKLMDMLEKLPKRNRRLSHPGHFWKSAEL

Sequence of Tyrosine-protein kinase Yes (Homo sapiens) (P07947 2-543 limits assumed): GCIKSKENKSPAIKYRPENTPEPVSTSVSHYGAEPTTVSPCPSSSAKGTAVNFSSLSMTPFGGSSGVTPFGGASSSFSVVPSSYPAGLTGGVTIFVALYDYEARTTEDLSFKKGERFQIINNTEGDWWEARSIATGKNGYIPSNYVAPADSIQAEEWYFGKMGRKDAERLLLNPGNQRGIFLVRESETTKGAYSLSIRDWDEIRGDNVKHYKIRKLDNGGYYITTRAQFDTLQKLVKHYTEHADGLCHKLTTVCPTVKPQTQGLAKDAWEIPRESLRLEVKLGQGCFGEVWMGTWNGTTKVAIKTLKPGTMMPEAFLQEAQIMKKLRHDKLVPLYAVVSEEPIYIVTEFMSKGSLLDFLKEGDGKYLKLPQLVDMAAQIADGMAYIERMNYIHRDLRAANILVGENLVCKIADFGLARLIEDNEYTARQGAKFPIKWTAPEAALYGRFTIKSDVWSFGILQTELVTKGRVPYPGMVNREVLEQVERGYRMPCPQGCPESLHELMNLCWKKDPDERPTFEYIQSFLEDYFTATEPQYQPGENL
Sequence of RAC-beta serine/threonine-protein kinase (Homo sapiens) (P31751 whole entry): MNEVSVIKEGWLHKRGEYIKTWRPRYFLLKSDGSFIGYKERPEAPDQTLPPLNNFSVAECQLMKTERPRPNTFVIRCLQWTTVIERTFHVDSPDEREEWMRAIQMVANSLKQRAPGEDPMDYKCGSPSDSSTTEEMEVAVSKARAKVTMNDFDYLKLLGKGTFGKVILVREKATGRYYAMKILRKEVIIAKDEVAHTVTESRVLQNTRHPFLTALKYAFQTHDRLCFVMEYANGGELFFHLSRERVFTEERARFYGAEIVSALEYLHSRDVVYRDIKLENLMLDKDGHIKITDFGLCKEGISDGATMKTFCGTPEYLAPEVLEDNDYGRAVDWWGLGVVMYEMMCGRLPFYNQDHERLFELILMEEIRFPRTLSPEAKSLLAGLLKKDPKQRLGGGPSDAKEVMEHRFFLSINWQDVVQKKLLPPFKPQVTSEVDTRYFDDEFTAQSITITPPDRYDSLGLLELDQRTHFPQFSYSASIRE
Sequence of eIF-2-alpha kinase GCN2 (Homo sapiens) (Q9P2K8 whole entry, the tested form may be a part): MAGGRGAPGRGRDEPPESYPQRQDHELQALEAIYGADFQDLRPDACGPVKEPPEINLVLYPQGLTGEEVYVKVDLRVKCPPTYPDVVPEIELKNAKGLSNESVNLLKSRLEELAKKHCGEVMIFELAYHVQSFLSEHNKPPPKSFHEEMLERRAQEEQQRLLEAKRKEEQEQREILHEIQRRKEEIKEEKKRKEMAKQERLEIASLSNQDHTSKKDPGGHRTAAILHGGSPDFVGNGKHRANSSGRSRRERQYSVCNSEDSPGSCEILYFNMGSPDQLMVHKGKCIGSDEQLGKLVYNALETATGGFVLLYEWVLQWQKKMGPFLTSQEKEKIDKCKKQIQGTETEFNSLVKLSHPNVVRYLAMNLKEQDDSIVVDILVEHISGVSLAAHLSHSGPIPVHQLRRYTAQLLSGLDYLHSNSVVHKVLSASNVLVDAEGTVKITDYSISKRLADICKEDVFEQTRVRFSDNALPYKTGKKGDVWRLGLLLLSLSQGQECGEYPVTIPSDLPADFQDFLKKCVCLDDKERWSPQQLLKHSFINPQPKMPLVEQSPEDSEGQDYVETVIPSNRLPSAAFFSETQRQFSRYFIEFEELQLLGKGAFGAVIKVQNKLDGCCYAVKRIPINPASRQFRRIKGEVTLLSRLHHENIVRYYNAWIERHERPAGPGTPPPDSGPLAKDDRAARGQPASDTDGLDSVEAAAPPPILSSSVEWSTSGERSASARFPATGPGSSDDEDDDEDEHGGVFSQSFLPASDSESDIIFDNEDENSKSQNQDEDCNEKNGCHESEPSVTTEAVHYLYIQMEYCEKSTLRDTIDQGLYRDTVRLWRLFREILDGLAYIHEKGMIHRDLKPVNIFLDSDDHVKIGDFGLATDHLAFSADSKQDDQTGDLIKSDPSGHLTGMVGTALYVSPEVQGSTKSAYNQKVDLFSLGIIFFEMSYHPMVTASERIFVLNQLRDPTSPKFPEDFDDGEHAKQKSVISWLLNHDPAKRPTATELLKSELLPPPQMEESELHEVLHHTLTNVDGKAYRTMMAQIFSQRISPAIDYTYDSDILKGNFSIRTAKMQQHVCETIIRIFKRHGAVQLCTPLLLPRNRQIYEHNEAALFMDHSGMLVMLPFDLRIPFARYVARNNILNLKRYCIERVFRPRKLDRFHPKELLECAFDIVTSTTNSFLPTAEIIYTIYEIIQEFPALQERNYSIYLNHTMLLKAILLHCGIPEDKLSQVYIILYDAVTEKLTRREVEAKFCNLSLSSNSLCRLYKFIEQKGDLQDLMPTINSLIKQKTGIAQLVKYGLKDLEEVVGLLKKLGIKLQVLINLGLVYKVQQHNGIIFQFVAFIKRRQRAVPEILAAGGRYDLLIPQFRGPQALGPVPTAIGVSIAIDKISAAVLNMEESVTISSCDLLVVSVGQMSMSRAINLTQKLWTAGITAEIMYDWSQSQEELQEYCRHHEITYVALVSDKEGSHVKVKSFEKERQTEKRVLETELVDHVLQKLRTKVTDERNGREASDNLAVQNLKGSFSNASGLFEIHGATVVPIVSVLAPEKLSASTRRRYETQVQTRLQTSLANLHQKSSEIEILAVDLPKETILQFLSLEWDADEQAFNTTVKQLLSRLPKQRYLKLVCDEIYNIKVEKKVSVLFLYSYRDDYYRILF
Sequence of Cyclin-dependent kinase 11B (Homo sapiens) (P21127 whole entry): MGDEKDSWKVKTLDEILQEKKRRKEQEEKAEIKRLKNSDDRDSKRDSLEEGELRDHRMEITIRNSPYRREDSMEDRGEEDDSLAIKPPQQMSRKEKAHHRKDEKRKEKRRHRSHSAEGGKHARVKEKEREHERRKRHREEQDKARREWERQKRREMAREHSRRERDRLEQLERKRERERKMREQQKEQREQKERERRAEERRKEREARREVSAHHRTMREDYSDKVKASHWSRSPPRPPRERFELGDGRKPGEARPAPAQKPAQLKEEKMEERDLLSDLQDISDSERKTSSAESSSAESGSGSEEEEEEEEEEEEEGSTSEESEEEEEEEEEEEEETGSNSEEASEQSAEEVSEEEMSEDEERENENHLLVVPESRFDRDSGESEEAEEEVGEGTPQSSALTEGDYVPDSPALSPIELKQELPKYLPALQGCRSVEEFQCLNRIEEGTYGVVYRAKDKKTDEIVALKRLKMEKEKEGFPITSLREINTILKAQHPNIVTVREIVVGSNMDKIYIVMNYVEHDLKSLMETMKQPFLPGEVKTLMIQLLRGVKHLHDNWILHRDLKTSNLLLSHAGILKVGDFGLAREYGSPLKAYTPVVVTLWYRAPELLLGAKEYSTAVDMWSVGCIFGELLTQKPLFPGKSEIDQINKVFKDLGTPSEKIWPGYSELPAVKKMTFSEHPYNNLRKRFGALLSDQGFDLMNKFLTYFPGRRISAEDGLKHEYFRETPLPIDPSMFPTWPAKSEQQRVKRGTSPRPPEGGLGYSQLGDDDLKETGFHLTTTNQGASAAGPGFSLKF
Sequence of Serine/threonine-protein kinase Chk2 (Homo sapiens) (O96017 whole entry): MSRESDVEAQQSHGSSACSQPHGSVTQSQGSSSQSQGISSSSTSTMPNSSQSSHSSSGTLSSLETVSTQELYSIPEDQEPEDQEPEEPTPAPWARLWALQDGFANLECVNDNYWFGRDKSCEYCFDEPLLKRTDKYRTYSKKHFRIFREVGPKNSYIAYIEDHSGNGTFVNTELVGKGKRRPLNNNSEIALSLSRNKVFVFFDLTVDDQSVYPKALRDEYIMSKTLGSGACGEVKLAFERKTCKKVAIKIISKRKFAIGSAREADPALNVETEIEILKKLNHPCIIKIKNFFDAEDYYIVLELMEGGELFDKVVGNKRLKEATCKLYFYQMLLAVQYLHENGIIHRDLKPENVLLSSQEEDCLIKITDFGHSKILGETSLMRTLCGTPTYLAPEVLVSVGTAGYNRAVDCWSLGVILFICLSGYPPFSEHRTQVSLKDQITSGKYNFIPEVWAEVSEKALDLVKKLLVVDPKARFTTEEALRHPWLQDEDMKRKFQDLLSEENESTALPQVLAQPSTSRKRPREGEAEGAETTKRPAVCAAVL
Sequence of Serine/threonine-protein kinase/endoribonuclease IRE1 (Homo sapiens) (O75460 19-977 limits assumed): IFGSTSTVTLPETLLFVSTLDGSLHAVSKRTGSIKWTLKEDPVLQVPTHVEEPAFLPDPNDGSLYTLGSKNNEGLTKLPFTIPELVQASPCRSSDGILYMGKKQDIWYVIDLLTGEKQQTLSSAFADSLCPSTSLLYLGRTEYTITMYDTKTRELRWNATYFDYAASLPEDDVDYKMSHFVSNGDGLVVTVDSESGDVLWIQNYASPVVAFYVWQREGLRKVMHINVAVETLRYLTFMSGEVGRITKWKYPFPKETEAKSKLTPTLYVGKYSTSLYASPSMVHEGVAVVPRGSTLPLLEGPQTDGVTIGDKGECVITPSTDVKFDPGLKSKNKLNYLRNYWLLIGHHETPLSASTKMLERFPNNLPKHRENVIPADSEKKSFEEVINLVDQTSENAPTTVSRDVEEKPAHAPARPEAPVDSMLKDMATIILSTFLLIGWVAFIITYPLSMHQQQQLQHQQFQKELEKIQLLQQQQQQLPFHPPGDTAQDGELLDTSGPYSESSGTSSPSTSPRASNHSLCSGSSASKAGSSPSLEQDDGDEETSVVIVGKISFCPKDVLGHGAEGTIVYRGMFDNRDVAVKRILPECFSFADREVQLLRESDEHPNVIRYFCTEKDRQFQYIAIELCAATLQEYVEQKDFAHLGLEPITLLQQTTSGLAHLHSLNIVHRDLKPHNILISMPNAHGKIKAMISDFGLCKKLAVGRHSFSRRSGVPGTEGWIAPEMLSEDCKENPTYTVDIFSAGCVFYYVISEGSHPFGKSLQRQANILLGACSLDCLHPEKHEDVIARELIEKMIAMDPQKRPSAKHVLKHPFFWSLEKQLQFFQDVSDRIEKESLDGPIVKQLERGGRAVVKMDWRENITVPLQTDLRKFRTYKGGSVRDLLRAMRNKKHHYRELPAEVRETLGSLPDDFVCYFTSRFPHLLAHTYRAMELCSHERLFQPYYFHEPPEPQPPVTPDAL

Row | Structure (SMILES) | inhibition [1] [%] | inhibition [2] [%] | inhibition [3] [%] | inhibition [4] [%] | inhibition [5] [%] | inhibition [6] [%] | inhibition [7] [%] | inhibition [8] [%] | inhibition [9] [%]
1 | CCN1CCN(Cc2ccc(NC(=O)c3ccc(C)c(Oc4ccnc5[nH]ccc45)c3)cc2C(F)(F)F)CC1 | 32.6 | -1.8 | 6.3 | 13.7 | -10 | 5.1 | 4.5 | 36.5 | 32.1
2 | CCN1CCN(Cc2ccc(NC(=O)c3ccc(C)c(/C=C/c4cnc5[nH]ccc5c4OC)c3)cc2C(F)(F)F)CC1 | 19.5 | 25.1 | -9.5 | 25 | 40.4 | 11.5 | -9.6 | 72.6 | 12.2
